The values that follow come from ChEMBL document CHEMBL1154281 (J Med Chem, 2009).

The source made the active and inactive calls. The rule behind the calls is not given here. Numbered stars: 1 amine (or outer) side, 2 acyl side, 3 side chain; on linkers, the order of the positions; unused ones are H or OH. Square brackets hold non-standard residues; d marks the D form. Peptide text beside a SMILES is read from it. X1 = O=C([C@@H]1Cc2nc[nH]c2CN1[*:1])[*:2]; Tic = O=C(O)[C@@H]1Cc2ccccc2CN1

The target in data set [1] is T1, Type-1 angiotensin II receptor (Homo sapiens) (UniProt P30556).
T1 sequence (whole entry): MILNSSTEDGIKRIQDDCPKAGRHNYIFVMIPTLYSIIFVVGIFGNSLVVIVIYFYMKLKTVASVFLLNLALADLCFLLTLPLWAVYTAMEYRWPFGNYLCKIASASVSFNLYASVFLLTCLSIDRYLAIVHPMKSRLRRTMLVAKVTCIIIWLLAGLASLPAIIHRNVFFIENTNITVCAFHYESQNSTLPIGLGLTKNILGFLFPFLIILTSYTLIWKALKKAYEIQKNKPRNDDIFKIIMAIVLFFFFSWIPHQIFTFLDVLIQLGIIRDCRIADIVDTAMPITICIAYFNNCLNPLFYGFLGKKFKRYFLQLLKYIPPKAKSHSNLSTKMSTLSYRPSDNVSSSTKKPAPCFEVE
Put plainly: Displacement of [3H]valsartan from human recombinant AT1 receptor expressed in CHO cells at 10 uM after 40 mins by liquid scintillation counting. The data set is classed as cell-based. A digest of the protocol:
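Intact CHO-AT1 cells, human AT1 receptor stably expressed, prewashed in PBS, then 15 min in DMEM at 37 °C. Test agent at 10^-5 M with [3H]Valsartan (final 1.5 nM) for 40 min at 37 °C. Nonspecific binding with 1 μM Candesartan. Specific binding reported as percent of control, binding in medium only. Cell-bound radioactivity solubilized in 0.2 M NaOH and counted.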
For orientation: Displacement assays read how much labelled ligand stays bound in the presence of the test substance.

The nature of data set [2]: Metabolic stability in CHOK1 cells harboring endogenous IRAP at 0.1 to 10000 nM pretreated for 40 mins by [3H]angiotensin 4 competition binding assay in absence of chelator EDTA and 1, 10-phenantroline. Type of data set: ADME, cell-based, Cricetulus griseus. To be noted: chinese hamster, cho-k1, 40 min, 10 µM. The essentials: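 Membrane homogenates of CHO-K1 cells carrying endogenous IRAP, equivalent to 4×10^5 cells, in 50 mM Tris-HCl pH 7.4 assay buffer. Preincubated 40 min at 37 °C with compound, no chelator added. [3H]Ang IV (final 3 nM) then added for 30 min at 37 °C. Nonspecific binding with 10 μM Ang IV. Filtered on BSA-presoaked GF/B filters and counted. Specific binding given as percent of control.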

Data set [3] addresses T2, Type-1 angiotensin II receptor (Homo sapiens, UniProt P30556).
T2 sequence (P30556 whole entry): T1 sequence (whole entry)
Put plainly: Displacement of [3H]valsartan from human recombinant AT1 receptor expressed in CHO cells after 40 mins by liquid scintillation counting. Type of data set: cell-based. A digest of the protocol: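 CHO cells stably expressing human AT1 receptor, washed twice in PBS at room temperature, then 15 min in DMEM at 37 °C. Competition with [3H]Valsartan (final 1.5 nM) over a full dose range for 40 min at 37 °C. Nonspecific binding defined with 1 μM Candesartan. Cells washed 3× in cold PBS and lysed in 0.2 M NaOH before scintillation counting. IC50 by nonlinear regression, Ki by Cheng–Prusoff.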

As to `CC[C@H](C)[C@H](NC(=O)[C@H](Cc1ccc(O)cc1)NC(=O)[C@@H](N)C(C)C)C(=O)N[C@H]1Cc2c([nH]c3ccccc23)CN(CC(=O)N[C@@H](Cc2ccccc2)C(=O)O)C1=O`, the outcome in data set [1] was inactive. In addition, in data set [2], the Stability entry is given as “Unstable”.

For the compound `CC[C@H](C)[C@H](NC(=O)[C@H](Cc1ccc(O)cc1)NC(=O)[C@@H](N)C(C)C)C(=O)N1Cc2[nH]cnc2C[C@H]1C(=O)N1CCC[C@H]1C(=O)N[C@@H](Cc1ccccc1)C(=O)O` (H-VYI[X1]PF-OH), the result in data set [1] was inactive.

As for `CC[C@H](C)[C@H](NC(=O)[C@H](Cc1ccc(O)cc1)NC(=O)[C@@H](N)C(C)C)C(=O)N[C@H]1Cc2ccccc2CN(CC(=O)N[C@@H](Cc2ccccc2)C(=O)O)C1=O`, the outcome in data set [1] was inactive. Also, the Stability result in data set [2] was “Unstable”.

For the compound `CC[C@H](C)[C@H](NC(=O)[C@H](Cc1ccc(O)cc1)NC(=O)[C@@H](CN)C(C)C)C(=O)N[C@H]1Cc2c([nH]c3ccccc23)CN(CC(=O)N[C@@H](Cc2ccccc2)C(=O)O)C1=O`, the result in data set [1] was inactive. Also, in data set [2], the Stability entry is on record as “Stable”.

In the case of `CC[C@H](C)[C@H](NC(=O)[C@H](Cc1ccc(O)cc1)NC(=O)[C@@H](N)C(C)C)C(=O)N1Cc2ccccc2C[C@H]1C(=O)N1CCC[C@H]1C(=O)N[C@@H](Cc1ccccc1)C(=O)O` (H-VYI[Tic]PF-OH), the outcome in data set [1] was inactive.

As a reminder, the Ki is the equilibrium dissociation constant of an inhibitor or competing ligand from its target. As for `CC[C@H](C)[C@H](NC(=O)[C@H](Cc1ccc(O)cc1)NC(=O)[C@@H](CN)C(C)C)C(=O)N[C@H]1Cc2ccccc2CN(CC(=O)N[C@@H](Cc2ccccc2)C(=O)O)C1=O`, the outcome in data set [1] was Active. Moreover, in data set [2], the Stability entry is on record as “Stable”. Further, the inhibition constant Ki in data set [3] was 141 nM.
